Results from ChEMBL document CHEMBL4229344 (Eur J Med Chem, 2018).

Columns and labels:
[1] = target: Phosphatidylinositol 4-phosphate 5-kinase type-1 gamma (Homo sapiens) (UniProt O60331); assay: Binding affinity to wild-type human partial length PIP5K1C (M1 to T668 residues) expressed in mammalian expression system assessed as residual binding level at 1 uM by Kinomescan method relative to control
Summary of the method: (§1)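 KINOMEscan competition binding against a panel of 468 purified kinases/mutants, compound tested at 1 μM; readout is relative binding activity versus control.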

[2] = target: Activin receptor type-1 (Homo sapiens) (UniProt Q04771); assay: Binding affinity to wild-type human ACVR1 (C188 to C509 residues) expressed in bacterial expression system assessed as residual binding level at 1 uM by Kinomescan method relative to control
Summary of the method: (§2)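 Single-concentration (1 μM) competition-binding screen run by KINOMEscan against a panel of 468 purified kinases and mutants. The read-out is the relative binding activity of the test compound to each kinase.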

[3] = target: G protein-coupled receptor kinase 3 (Homo sapiens) (UniProt P35626); assay: Binding affinity to wild-type human full length GRK3 (M1 to L688 residues) expressed in mammalian expression system assessed as residual binding level at 1 uM by Kinomescan method relative to control; summary of the method: as §2
[4] = target: Mast/stem cell growth factor receptor Kit (Homo sapiens, UniProt P10721); assay: Inhibition of TEL-fused c-KIT (unknown origin) expressed in mouse BA/F3 cells assessed as growth inhibition after 72 hrs by CellTiter-Glo or CCK-8 assay; type: cell-based
Summary of the method: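 Parental BaF3 or IL-3-independent TEL-kinase BaF3 lines, made by retroviral infection and puromycin selection, grown in RPMI 1640 with 10% FBS. Cells seeded at 1–3 × 10^4 cells/mL with serial compound concentrations for 72 h. Viability read by CellTiter-Glo luminescence or CCK-8 absorbance at 450/655 nm and normalised to DMSO. GI50 obtained by triplicate testing with linear regression. Selectivity is the ratio of the two GI50 values.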

[5] = target: Protein kinase C theta type (Homo sapiens) (UniProt Q04759); assay: Binding affinity to wild-type human partial length PRKCQ (L350 to S706 residues) expressed in bacterial expression system assessed as residual binding level at 1 uM by Kinomescan method relative to control; summary of the method: as §1
Sequence of Protein kinase C theta type (Homo sapiens) (Q04759 whole entry, looked up, the tested form may be a part): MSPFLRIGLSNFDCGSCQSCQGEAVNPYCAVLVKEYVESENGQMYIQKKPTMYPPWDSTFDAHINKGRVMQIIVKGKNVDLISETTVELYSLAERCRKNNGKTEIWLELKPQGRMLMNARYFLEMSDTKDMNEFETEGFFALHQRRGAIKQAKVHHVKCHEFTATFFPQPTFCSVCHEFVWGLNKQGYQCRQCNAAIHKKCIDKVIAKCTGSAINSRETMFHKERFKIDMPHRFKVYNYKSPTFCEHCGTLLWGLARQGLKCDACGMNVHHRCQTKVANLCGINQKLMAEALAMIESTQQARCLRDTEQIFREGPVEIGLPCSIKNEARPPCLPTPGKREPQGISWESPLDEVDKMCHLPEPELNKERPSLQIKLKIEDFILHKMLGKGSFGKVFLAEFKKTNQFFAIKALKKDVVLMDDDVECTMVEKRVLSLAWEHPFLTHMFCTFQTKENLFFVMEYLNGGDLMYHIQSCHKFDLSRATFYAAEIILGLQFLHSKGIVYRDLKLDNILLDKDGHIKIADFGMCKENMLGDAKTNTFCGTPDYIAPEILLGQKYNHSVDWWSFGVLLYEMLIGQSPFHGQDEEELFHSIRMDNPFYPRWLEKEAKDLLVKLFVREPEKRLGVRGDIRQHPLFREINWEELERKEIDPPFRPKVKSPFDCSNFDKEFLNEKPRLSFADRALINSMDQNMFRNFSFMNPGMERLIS

[6] = target: Interleukin-1 receptor-associated kinase 1 (Homo sapiens) (UniProt P51617); assay: Binding affinity to wild-type human partial length IRAK1 (R194 to S712 residues) expressed in mammalian expression system assessed as residual binding level at 1 uM by Kinomescan method relative to control
[7] = system: Receptor-type tyrosine-protein kinase FLT3 (Homo sapiens), P36888 [R834Q]; assay: Binding affinity to human partial length FLT3 R834Q mutant (V592 to Y969 residues) expressed in mammalian expression system assessed as residual binding level at 1 uM by Kinomescan method relative to control
Summary of the method: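 Kinome-wide single-concentration binding screen (KINOMEscan) at 1 μM against a panel of 468 purified kinases and mutants. Read-out is relative binding of each kinase compared with control. Selectivity across the panel was summarised as an S(10) score.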

Homo sapiens = species on record: Homo sapiens; assay: Selectivity index, ratio of IC50 for PDGFRbeta (unknown origin) by ADP-Glo kinase assay to IC50 for PDGFRalpha (unknown origin) by ADP-Glo kinase assay
[8] = target: Dual specificity tyrosine-phosphorylation-regulated kinase 2 (Homo sapiens) (UniProt Q92630); assay: Binding affinity to wild-type human full length DYRK2 (M1 to S528 residues) expressed in mammalian expression system assessed as residual binding level at 1 uM by Kinomescan method relative to control; summary of the method: as §2
[9] = target: Insulin receptor-related protein (Homo sapiens) (UniProt P14616); assay: Binding affinity to wild-type human partial length INSRR (R950 to E1278 residues) expressed in bacterial expression system assessed as residual binding level at 1 uM by Kinomescan method relative to control
[10] = system: eIF-2-alpha kinase GCN2 (Homo sapiens), Q9P2K8 [S808G]; assay: Binding affinity to wild-type human partial length GCN2 kinase domain 2 (R585 to T1018 residues) S808G mutant expressed in bacterial expression system assessed as residual binding level at 1 uM by Kinomescan method relative to control
Sequence of eIF-2-alpha kinase GCN2 (Homo sapiens), Q9P2K8 [S808G] (Q9P2K8 whole entry S808G, the tested form may be a part): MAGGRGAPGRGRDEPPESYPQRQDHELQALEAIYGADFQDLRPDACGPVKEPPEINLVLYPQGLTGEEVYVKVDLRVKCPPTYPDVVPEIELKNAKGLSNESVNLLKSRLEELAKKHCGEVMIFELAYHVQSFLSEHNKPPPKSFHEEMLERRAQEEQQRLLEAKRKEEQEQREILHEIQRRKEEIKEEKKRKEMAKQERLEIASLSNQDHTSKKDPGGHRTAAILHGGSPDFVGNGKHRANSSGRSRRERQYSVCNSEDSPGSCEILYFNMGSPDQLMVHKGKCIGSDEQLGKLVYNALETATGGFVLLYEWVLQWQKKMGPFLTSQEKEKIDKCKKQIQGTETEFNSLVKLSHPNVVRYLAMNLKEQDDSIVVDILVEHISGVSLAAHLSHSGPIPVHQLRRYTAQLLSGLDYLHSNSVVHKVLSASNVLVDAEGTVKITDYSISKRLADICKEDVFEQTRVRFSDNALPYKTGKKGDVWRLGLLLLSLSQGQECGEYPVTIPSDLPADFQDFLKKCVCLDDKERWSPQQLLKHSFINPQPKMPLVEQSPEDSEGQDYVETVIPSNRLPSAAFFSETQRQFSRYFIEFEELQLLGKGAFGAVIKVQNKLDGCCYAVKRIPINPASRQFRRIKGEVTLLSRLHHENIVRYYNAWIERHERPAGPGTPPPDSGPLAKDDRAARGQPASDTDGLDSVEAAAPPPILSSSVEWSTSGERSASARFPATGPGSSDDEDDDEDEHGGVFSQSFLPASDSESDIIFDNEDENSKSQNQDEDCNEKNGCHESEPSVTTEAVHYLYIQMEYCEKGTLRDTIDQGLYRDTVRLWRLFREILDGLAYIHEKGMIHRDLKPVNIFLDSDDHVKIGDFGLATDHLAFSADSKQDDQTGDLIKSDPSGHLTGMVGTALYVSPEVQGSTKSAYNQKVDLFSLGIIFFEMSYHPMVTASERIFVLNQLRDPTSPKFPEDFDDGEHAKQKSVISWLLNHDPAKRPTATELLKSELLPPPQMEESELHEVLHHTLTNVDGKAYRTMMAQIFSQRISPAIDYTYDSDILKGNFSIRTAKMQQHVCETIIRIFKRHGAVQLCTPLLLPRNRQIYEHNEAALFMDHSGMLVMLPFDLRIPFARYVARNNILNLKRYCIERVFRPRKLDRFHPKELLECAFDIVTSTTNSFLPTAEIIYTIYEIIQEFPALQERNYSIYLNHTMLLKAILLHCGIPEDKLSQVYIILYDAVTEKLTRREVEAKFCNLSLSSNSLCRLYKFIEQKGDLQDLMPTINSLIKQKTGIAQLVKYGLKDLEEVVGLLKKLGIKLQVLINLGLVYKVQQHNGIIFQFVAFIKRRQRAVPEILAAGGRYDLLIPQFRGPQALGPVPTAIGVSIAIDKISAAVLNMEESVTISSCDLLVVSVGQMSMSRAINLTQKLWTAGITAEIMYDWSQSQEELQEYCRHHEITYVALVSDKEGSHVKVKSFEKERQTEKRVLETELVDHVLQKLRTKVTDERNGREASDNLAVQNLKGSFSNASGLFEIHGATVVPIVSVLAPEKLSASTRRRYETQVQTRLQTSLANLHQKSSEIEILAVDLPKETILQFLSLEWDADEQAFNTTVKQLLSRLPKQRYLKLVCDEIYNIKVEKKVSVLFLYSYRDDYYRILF

[11] = target: Dual specificity mitogen-activated protein kinase kinase 5 (Homo sapiens) (UniProt Q13163); assay: Binding affinity to wild-type human partial length MEK5 (L98 to P448 residues) expressed in mammalian expression system assessed as residual binding level at 1 uM by Kinomescan method relative to control
[12] = target: Ribosomal protein S6 kinase alpha-5 (Homo sapiens) (UniProt O75582); assay: Binding affinity to wild-type human partial length C-terminal RPS6KA5 kinase domain 2 (V390 to T718 residues) expressed in bacterial expression system assessed as residual binding level at 1 uM by Kinomescan method relative to control
Sequence of Ribosomal protein S6 kinase alpha-5 (Homo sapiens) (O75582 whole entry, looked up, the tested form may be a part): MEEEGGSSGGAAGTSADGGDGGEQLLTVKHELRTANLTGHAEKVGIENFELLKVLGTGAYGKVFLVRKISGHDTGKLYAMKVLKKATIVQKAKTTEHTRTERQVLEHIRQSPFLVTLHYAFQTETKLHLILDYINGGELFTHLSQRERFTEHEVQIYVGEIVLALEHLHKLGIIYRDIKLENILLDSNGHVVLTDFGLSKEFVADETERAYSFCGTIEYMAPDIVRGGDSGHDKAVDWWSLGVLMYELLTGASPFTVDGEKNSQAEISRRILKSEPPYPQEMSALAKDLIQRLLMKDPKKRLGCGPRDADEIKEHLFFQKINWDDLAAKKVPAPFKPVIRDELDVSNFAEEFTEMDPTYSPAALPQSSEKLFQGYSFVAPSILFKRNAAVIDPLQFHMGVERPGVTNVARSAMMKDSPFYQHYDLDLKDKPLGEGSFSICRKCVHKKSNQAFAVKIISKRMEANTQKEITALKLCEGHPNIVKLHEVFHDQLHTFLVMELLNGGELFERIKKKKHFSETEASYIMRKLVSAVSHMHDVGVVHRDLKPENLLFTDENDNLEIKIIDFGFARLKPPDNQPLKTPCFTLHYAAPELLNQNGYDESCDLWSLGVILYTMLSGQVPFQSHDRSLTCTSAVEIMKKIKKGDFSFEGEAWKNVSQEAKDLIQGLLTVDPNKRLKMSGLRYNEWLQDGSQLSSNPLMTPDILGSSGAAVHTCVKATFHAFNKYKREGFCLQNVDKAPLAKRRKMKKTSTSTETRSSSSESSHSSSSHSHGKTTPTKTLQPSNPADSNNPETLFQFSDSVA

[13] = target: MAP/microtubule affinity-regulating kinase 4 (Homo sapiens) (UniProt Q96L34); assay: Binding affinity to wild-type human partial length MARK4 (K29 to G340 residues) expressed in bacterial expression system assessed as residual binding level at 1 uM by Kinomescan method relative to control
Sequence of MAP/microtubule affinity-regulating kinase 4 (Homo sapiens) (Q96L34 whole entry, the tested form may be a part): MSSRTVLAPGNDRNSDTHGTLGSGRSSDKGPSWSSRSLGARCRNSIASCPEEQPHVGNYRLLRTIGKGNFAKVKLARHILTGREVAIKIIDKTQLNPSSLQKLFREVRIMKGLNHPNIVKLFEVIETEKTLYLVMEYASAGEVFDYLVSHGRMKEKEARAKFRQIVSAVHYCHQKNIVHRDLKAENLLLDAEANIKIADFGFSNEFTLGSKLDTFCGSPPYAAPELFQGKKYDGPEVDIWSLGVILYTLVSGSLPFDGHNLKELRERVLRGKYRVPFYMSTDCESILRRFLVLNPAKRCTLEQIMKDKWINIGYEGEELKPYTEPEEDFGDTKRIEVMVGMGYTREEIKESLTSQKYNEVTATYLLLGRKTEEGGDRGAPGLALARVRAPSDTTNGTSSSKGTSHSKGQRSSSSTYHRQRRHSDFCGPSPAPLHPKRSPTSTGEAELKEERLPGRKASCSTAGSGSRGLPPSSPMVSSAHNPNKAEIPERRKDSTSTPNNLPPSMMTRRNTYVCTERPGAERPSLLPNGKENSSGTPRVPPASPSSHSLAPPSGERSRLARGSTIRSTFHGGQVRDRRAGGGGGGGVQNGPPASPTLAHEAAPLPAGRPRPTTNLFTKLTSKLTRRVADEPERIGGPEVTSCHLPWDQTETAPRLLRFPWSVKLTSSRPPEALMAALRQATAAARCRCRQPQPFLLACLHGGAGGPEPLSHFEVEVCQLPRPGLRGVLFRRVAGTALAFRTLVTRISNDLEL

[14] = target: Serine/threonine-protein kinase LATS1 (Homo sapiens) (UniProt O95835); assay: Binding affinity to wild-type human partial length LATS1 (Q678 to V1130 residues) expressed in bacterial expression system assessed as residual binding level at 1 uM by Kinomescan method relative to control
[15] = target: Serine/threonine-protein kinase tousled-like 2 (Homo sapiens) (UniProt Q86UE8); assay: Binding affinity to wild-type human partial length TLK2 (E424 to N749 residues) expressed in bacterial expression system assessed as residual binding level at 1 uM by Kinomescan method relative to control
[16] = target: Cyclin-dependent kinase 17 (Homo sapiens) (UniProt Q00537); assay: Binding affinity to wild-type human full length PCTK2 (M1 to F523 residues) expressed in bacterial expression system assessed as residual binding level at 1 uM by Kinomescan method relative to control
Summary of the method: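 Single-concentration KINOMEscan (DiscoverX) binding screen at 1 μM against a panel of 468 purified kinases and mutants. The read-out is binding relative to control.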

[17] = target: Serine/threonine-protein kinase 4 (Homo sapiens) (UniProt Q13043); assay: Binding affinity to wild-type human full length MST1 (M1 to F487 residues) expressed in bacterial expression system assessed as residual binding level at 1 uM by Kinomescan method relative to control
Summary of the method: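 KINOMEscan competition binding against 468 purified kinases/mutants, test compound at 1 µM; residual binding relative to control.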

[18] = target: Serine/threonine-protein kinase PAK 5 (Homo sapiens) (UniProt Q9P286); assay: Binding affinity to wild-type human partial length PAK7 (Y400 to H719 residues) expressed in bacterial expression system assessed as residual binding level at 1 uM by Kinomescan method relative to control; summary of the method: as §1
[19] = target: Dual specificity mitogen-activated protein kinase kinase 6 (Homo sapiens) (UniProt P52564); assay: Binding affinity to wild-type human partial length MEK6 (K36 to D334 residues) expressed in bacterial expression system assessed as residual binding level at 1 uM by Kinomescan method relative to control
Sequence of Dual specificity mitogen-activated protein kinase kinase 6 (Homo sapiens) (P52564 whole entry, the tested form may be a part): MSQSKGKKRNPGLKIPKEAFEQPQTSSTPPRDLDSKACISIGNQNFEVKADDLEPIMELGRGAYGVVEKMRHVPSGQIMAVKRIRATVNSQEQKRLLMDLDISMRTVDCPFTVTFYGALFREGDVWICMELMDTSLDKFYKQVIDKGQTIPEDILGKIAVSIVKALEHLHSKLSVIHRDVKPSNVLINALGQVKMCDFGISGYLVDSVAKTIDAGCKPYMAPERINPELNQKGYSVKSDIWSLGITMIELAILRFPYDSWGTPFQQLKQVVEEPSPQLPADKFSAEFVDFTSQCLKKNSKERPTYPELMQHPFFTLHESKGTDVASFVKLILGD

Sequence of Phosphatidylinositol 4-phosphate 5-kinase type-1 gamma (Homo sapiens) (O60331 whole entry, the tested form may be a part): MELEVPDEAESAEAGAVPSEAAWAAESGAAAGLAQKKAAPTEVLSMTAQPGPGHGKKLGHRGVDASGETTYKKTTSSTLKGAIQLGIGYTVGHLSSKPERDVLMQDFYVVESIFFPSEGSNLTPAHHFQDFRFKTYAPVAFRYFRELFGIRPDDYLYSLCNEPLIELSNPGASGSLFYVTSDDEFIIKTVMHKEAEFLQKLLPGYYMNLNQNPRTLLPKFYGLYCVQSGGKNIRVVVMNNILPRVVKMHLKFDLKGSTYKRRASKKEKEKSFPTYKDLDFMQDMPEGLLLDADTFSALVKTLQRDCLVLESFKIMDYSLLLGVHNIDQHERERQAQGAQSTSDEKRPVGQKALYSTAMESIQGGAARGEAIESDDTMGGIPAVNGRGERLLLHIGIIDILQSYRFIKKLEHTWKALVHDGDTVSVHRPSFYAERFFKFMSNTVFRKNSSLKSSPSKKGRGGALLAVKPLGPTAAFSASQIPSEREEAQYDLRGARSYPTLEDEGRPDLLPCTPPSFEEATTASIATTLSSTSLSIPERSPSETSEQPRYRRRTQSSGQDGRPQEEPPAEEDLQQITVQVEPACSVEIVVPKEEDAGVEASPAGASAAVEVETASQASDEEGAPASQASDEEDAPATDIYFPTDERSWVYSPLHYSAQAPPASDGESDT

Cc1ccc(NC(=O)c2ccc(CN(CCN(C)C)C(=O)c3cccnc3)cc2)cc1Nc1nccc(-c2cccnc2)n1 was tested, and the Activity [1] was 83%, the Activity [2] was 99% and the Activity [3] was 98%. It also gave a GI50 [4] greater than 10 µM, an Activity [5] of 83% and an Activity [6] of 98%. For the same compound, the Activity [7] was 90%, the Ratio IC50 (Homo sapiens) was 46 and the Activity [8] was 100%. It also gave an Activity [9] of 96%, an Activity [10] of 71% and an Activity [11] of 100%. The Activity [12] was 89%, the Activity [13] was 90% and the Activity [14] was 98%. It also gave an Activity [15] of 95%, an Activity [16] of 99% and an Activity [17] of 79%. It also gave an Activity [18] of 92% and an Activity [19] of 100%.
